Data: ChEMBL document CHEMBL1126262, “2-(Aminomethyl)chromans that inhibit iron-dependent lipid peroxidation and protect against central nervous system trauma and ischemia” (J Med Chem, 1992)
Values joined by “and” are separate entries in the source; they are usually repeats but may differ in a detail not shown here. Equal values may be shown once. Active and inactive are the calls of the source. The calls are words filed in the database; no cut-off is given here.

How the values were obtained:
Rattus norvegicus = species: Rattus norvegicus; assay: Tested in vitro for the inhibition of iron-dependent lipid peroxidation against rat brain homogenates, by malondialdehyde (MDA) formation assay; format: functional
Mus musculus [1] = assay: Tested in vivo for neuroprotectant activity against mouse head injury(MHI) model.; format: functional
In short: (§1)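 Unanesthetized male CF-1 mice (17-20 g), concussive head injury from 50-g weight dropped 18 cm (~900 g-cm). Vehicle (0.05 N HCl or 0.5% Tween 80) or drug, 0.001-30.0 mg/kg, iv bolus within 5 min postinjury (oral where indicated). Blind grip-string test at 1 h; groups of 20-25 mice, vehicle plus four dose groups; Duncan's multiple range test.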

Mus musculus [2] = species: Mus musculus; assay: Lowest effective dosage in Mouse Head Injury Assay.; format: functional; in short: as §1
Mus musculus [3] = assay: Antagonistic activity against potassium cyanide induced cytotoxic hypoxia in male CF-1 mice at a dose of 20 mg/kg(p<0.05); format: organism-based; parameters: dose 20 mg/kg; conditions: in vivo
Mus musculus [4] = assay: Antagonistic activity against potassium cyanide induced cytotoxic hypoxia in male CF-1 mice at a dose of 10 mg/kg(p<0.05); format: organism-based; parameters: dose 10 mg/kg; conditions: in vivo
Mus musculus [5] = assay: Tested in vivo for neuroprotectant activity against mouse head injury(MHI) model; IA = Inactive; format: functional, organism-based; in short: as §1
Mus musculus [6] = assay: Antagonistic activity against potassium cyanide induced cytotoxic hypoxia in male CF-1 mice at a dose of 10 mg/kg; format: organism-based; parameters: dose 10 mg/kg; conditions: in vivo
Mus musculus [7] = species: Mus musculus; assay: Lowest effective dosage using in Mouse Head Injury Assay; format: functional; in short: as §1

IC50 (Rattus norvegicus; Rattus norvegicus, Brain) | SMILES | Grip score (Mus musculus [1]) | Lowest effective dose (Mus musculus [2]) | also measured
1000 nM | Cc1c(C)c2c(c(C)c1O)CCC(C)(C(=O)N1CCN(Cc3ccccc3)CC1)O2 (centres undefined) | – | – | –
1000 nM | CCN(CC)c1ccc(N2CCN(CC3(C)CCc4c(C)c(O)c(C)c(C)c4O3)CC2)nc1N(CC)CC.Cl.O (centres undefined) | 11.9 | 0.01 mg/kg | –
48000 nM | Cc1c(C)c2c(c(C)c1O)CCC(C)(CNCc1cccnc1)O2 (centres undefined) | – | – | –
800 nM | Cc1c(C)c2c(c(C)c1O)CCC(C)(CNCCCCc1ccccc1)O2 (centres undefined) | – | – | –
28000 nM | Cc1c(C)c2c(c(C)c1O)CC[C@@](C)(CCC[C@H](C)CCC[C@H](C)CCCC(C)C)O2 [ALPHA-TOCOPHEROL] | – | – | –
1000 nM | CCNc1cccnc1N1CCN(CC2(C)CCc3c(C)c(O)c(C)c(C)c3O2)CC1.Cl.O (centres undefined) | 10.4 and 11.9 | 0.01 mg/kg | –
17000 nM | CC(=O)Oc1c(C)c(C)c2c(c1C)CCC(C)(C(=O)N1CCN(c3cc(N4CCCC4)nc(N4CCCC4)n3)CC1)O2 (centres undefined) | – | – | –
177000 nM | Cc1c(C)c2c(c(C)c1O)CCC(C)(CN(C)CCc1ccccn1)O2 (centres undefined) | – | – | –
1000 nM | Cc1c(C)c2c(c(C)c1O)CCC(C)(CN1CCN(c3ccccn3)CC1)O2.Cl.O (centres undefined) | 10.7 | 0.01 mg/kg | –
23000 nM | Cc1c(C)c2c(c(C)c1O)CCC(C)(CNCCc1ccccn1)O2 (centres undefined) | – | – | –
1400 nM | Cc1c(C)c2c(c(C)c1O)CCC(C)(CN1CCCC1)O2 (centres undefined) | – | – | –
900 nM | Cc1c(C)c2c(c(C)c1O)CCC(C)(CNCCc1ccccc1)O2.O=C(O)C(=O)O (centres undefined) | 8.7 | 1 mg/kg | –
1500 nM | CC(=O)Oc1c(C)c(C)c2c(c1C)CCC(C)(CN1CCN(c3cc(N4CCCC4)nc(N4CCCC4)n3)CC1)O2 (centres undefined) | 9.2 | 1 mg/kg | –
1000 nM | Cc1c(C)c2c(c(C)c1O)CCC(C)(C(=O)NCCCc1ccccc1)O2 (centres undefined) | – | – | –
2300 nM | Cc1c(C)c2c(c(C)c1O)CCC(C)(C(=O)Nc1ccncc1)O2 (centres undefined) | 11.5 | 0.01 mg/kg | –
800 nM | Cc1c(C)c2c(c(C)c1O)CCC(C)(C(=O)N1CCN(c3ccc(Cl)cc3)CC1)O2 (centres undefined) | – | – | –
12000 nM | CCNc1cccnc1N1CCN(C(=O)C2(C)CCc3c(C)c(O)c(C)c(C)c3O2)CC1 (centres undefined) | – | – | –
1000 nM | Cc1c(C)c2c(c(C)c1O)CCC(C)(CNCCCc1ccccc1)O2 (centres undefined) | – | – | –
– | Cc1c(C)c2c(c(C)c1O)CCC(C)(CN1CCN(c3cc(N4CCCC4)nc(N4CCCC4)n3)CC1)O2.Cl.Cl (stereo in doubt; 59) | 14.4 | – | IC50 (Rattus norvegicus): 1500 nM
– | Cc1c(C)c2c(c(C)c1O)CCC(C)(CN1CCN(c3cc(N4CCCC4)nc(N4CCCC4)n3)CC1)O2.Cl.Cl.O (centres undefined) | 13.7 and 14.7 | – | LD50 (Mus musculus [3]): 134.2%; LD50 (Mus musculus [4]): 114%; IC50 (Rattus norvegicus): 600 nM
10000 nM | Cc1c(C)c2c(c(C)c1O)CCC(C)(C(=O)N1CCCC1)O2 (centres undefined) | – | – | –
10000 nM | Cc1c(C)c2c(c(C)c1O)CCC(C)(C(=O)N1CCNCC1)O2 (centres undefined) | – | – | –
200 nM | CCN(CC)c1ccc(N2CCN(C(=O)C3(C)CCc4c(C)c(O)c(C)c(C)c4O3)CC2)nc1N(CC)CC (centres undefined) | – | – | Grip score (Mus musculus [5]): inactive
1000 nM | Cc1c(C)c2c(c(C)c1O)CCC(C)(CN1CCNCC1)O2 (centres undefined) | – | – | –
1300 nM | Cc1c(C)c2c(c(C)c1O)CCC(C)(C(=O)NCCc1ccccc1)O2 (centres undefined) | – | – | –
47000 nM | Cc1c(C)c2c(c(C)c1O)CCC(C)(C(=O)NCc1cccnc1)O2 (centres undefined) | – | – | –

IC50 (Rattus norvegicus; Rattus norvegicus, Brain) | SMILES | Grip score (Mus musculus [1]) | Lowest effective dose (Mus musculus [2]) | also measured
– | C[C@@H]1C[C@H]2[C@@H]3CCC4=CC(=O)C=C[C@]4(C)C3=CC[C@]2(C)[C@H]1C(=O)CN1CCN(c2cc(N3CCCC3)nc(N3CCCC3)n2)CC1 [TIRILAZAD] | 14.5 | 0.003 mg/kg | LD50 (Mus musculus [3]): 128.4%; LD50 (Mus musculus [6]): 103.6%
900 nM | Cc1c(C)c2c(c(C)c1O)CCC(C)(CN1CCN(c3ccc(Cl)cc3)CC1)O2 (centres undefined) | – | – | –
1300 nM | Cc1c(C)c2c(c(C)c1O)CCC(C)(CCN1CCN(c3cc(N4CCCC4)nc(N4CCCC4)n3)CC1)O2 (centres undefined) | – | – | Grip score (Mus musculus [5]): inactive
4100 nM | COc1ccc(CCNC(=O)C2(C)CCc3c(C)c(O)c(C)c(C)c3O2)cc1OC (centres undefined) | – | – | –
8700 nM | Cc1c(C)c2c(c(C)c1O)CCC(C)(C(=O)NCCN(C)C)O2 (centres undefined) | – | – | Grip score (Mus musculus [5]): inactive
23000 nM | Cc1c(C)c2c(c(C)c1O)CCC(C)(C(=O)N1CCN(c3ncccn3)CC1)O2 (centres undefined) | 12 | 1 mg/kg | –
1700 nM | Cc1c(C)c2c(c(C)c1O)CCC(C)(CNCCN(C)C)O2 (centres undefined) | – | – | Grip score (Mus musculus [5]): inactive
1300 nM | Cc1c(C)c2c(c(C)c1O)CCC(C)(CC(=O)N1CCN(c3cc(N4CCCC4)nc(N4CCCC4)n3)CC1)O2 (centres undefined) | – | – | Grip score (Mus musculus [5]): inactive
15000 nM | COc1ccccc1N1CCN(C(=O)C2(C)CCc3c(C)c(O)c(C)c(C)c3O2)CC1 (centres undefined) | 12.8 | 0.01 mg/kg | –
1800 nM | Cc1c(C)c2c(c(C)c1O)CCC(C)(C(=O)Nc1ccccn1)O2 (centres undefined) | 14.4 | 0.01 mg/kg | –
1000 nM | COc1ccccc1N1CCN(CC2(C)CCc3c(C)c(O)c(C)c(C)c3O2)CC1 (centres undefined) | – | – | Grip score (Mus musculus [5]): inactive
11000 nM | COc1ccc(CNCC2(C)CCc3c(C)c(O)c(C)c(C)c3O2)cc1OC (centres undefined) | – | – | –
43000 nM | Cc1c(C)c2c(c(C)c1O)CCC(C)(C(=O)O)O2 (centres undefined) [TROLOX] | – | – | –
16000 nM | Cc1c(C)c2c(c(C)c1O)CCC(C)(CNc1ccncc1)O2 (centres undefined) | – | – | –
200 nM | Cc1c(C)c2c(c(C)c1O)CCC(C)(CNc1ccccn1)O2 (centres undefined) | 12.3 | 0.01 mg/kg | –
1000 nM | Cc1c(C)c2c(c(C)c1O)CCC(C)(CN1CCN(c3ncccn3)CC1)O2 (centres undefined) | 10.3 | 0.01 mg/kg | –
1000 nM | COc1ccc(CCNCC2(C)CCc3c(C)c(O)c(C)c(C)c3O2)cc1OC.Cl (centres undefined) | 8.4 | 0.01 mg/kg | –
– | Cc1c(C)c2c(c(C)c1O)CCC(C)(CN1CCN(c3cc(N4CCCC4)nc(N4CCCC4)n3)CC1)O2.Cl.Cl (stereo in doubt; 60) | 11.5 | 0.001 mg/kg | IC50 (Rattus norvegicus): 1100 nM
700 nM | Cc1c(C)c2c(c(C)c1O)CCC(C)(C(=O)NCCCCc1ccccc1)O2 (centres undefined) | – | – | –
700 nM | COc1ccc(N2CCN(C(=O)C3(C)CCc4c(C)c(O)c(C)c(C)c4O3)CC2)cc1 (centres undefined) | – | – | –
200 nM | COc1ccc(N2CCN(CC3(C)CCc4c(C)c(O)c(C)c(C)c4O3)CC2)cc1 (centres undefined) | – | – | –
– | C[C@H]1C[C@@H]2[C@H]([C@@H](O)C[C@@]3(C)[C@H]2CC[C@]3(O)C(=O)COC(=O)CCC(=O)[O-])[C@@]2(C)C=CC(=O)C=C12.[Na+] [METHYLPREDNISOLONE SODIUM SUCCINATE] | 13.5 | 15 mg/kg | –
1000 nM | Cc1c(C)c2c(c(C)c1O)CCC(C)(C(=O)N1CCN(c3ccccn3)CC1)O2 (centres undefined) | 8.2 | 0.01 mg/kg | –
5400 nM | Cc1c(C)c2c(c(C)c1O)CCC(C)(C(=O)N(C)CCc1ccccn1)O2 (centres undefined) | – | – | –
5500 nM | COc1ccc(CNC(=O)C2(C)CCc3c(C)c(O)c(C)c(C)c3O2)cc1OC (centres undefined) | – | – | –
11000 nM | Cc1c(C)c2c(c(C)c1O)CCC(C)(C(=O)NCCc1ccccn1)O2 (centres undefined) | – | – | –

SMILES | IC50 (Rattus norvegicus; Rattus norvegicus, Brain) | Grip score (Mus musculus [1]) | Lowest effective dose (Mus musculus [2]) | also measured
Cc1c(C)c2c(c(C)c1O)CCC(C)(CN1CCN(Cc3ccccc3)CC1)O2.Cl.Cl (centres undefined) | 1000 nM | 13 | 0.01 mg/kg | LD50 (Mus musculus [3]): 181.4%; LD50 (Mus musculus [4]): 130%
Cc1c(C)c2c(c(C)c1O)CCC(C)(C(=O)N1CCN(c3cc(N4CCCC4)nc(N4CCCC4)n3)CC1)O2 (centres undefined) | 500 nM | 17.5 | – | LD50 (Mus musculus [3]): 115.2%; Lowest effective dose (Mus musculus [7]): 0.01 mg/kg; LD50 (Mus musculus [6]): 99.3%
